Results on 167 variants are retold here after the RNAGym collection of RNA variant scans (doi:10.1126/science.aae0568).

Fewer inactive variants are shown than the library holds.

The labels stand for the following.
B1: tRNA (parent)
chain: GUUCCGUUGGCGUAAUGGUAACGCGUCUCCCUCCUAAGGAGAAGACUGCGGGUUCGAGUCCCGUACGGAACG

The data set covers variants of B1. Briefly: yeast fitness relative to wild type (ratio to wild type); higher = fitter; tRNA-Arg(CCU), competitive growth, 37 C, YPD. The method in brief: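 Changes in genotype frequencies gave Darwinian fitness relative to wild type. Frequencies were read by 100-nucleotide paired-end sequencing of gene amplicons before and after pooled Saccharomyces cerevisiae strains, carrying tRNA-Arg(CCU) gene variants at the native locus, were competed in YPD at 37°C for 24 hours in six replicates. A genotype was kept only with ≥ 100 starting reads, and estimates < 0.5 were set to 0.5.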
In the case of U2G U54C, the yeast fitness came to 0.962.
In the case of U3C C11A C24U A42G it was 0.638; in that of U3C A21U, 0.642.
Regarding A20U G41C C46U C66A, the yeast fitness was ≤ 0.5.
The result for G18A G25A reads 0.665; that for U32A G41C A65U, ≤ 0.5; that for U2A A14C A20G A36G U54C C55U G68C, 0.544.
The result for G41C A42C reads 0.565.
The result for C5G G44A C55G reads 0.527; that for A40C A42U C49G, 0.624; that for C34A A37C, 0.713.
As for C5U C27G G38A A69C, the yeast fitness was ≤ 0.5.
In the case of U2A C33U C34U G38A G51A C55A A65U it was ≤ 0.5; in that of G50C G52A, 0.607; in that of U13G A37C U47A A70G, ≤ 0.5.
As to U3A A15G G48C, the yeast fitness was determined as 0.595.
In the case of C4G G44C C49G G56A C61G A65U A69G, the yeast fitness was found to be 0.641.
G17A U47C A57G A69U: the yeast fitness was ≤ 0.5.
On to G12A U32A A40U G41C C46A G52A, for which the yeast fitness was ≤ 0.5.
Take U7C A21C C27U: the yeast fitness is ≤ 0.5.
The result for G38A G67A reads 0.881.
For the variant G39C A40G, the yeast fitness worked out at 0.67.
Take C4U C34G U35A A42U C60U: the yeast fitness was ≤ 0.5.
In the case of A20G A36U C55G it was ≤ 0.5; in that of C27G U28C, 0.609; in that of G6A G17A C24G C27G G67A, ≤ 0.5.
As to G10A C24A G44A A65U, the yeast fitness was ≤ 0.5.
The result for C4U U26A reads 0.86; that for C5G U19C A57U, 0.533.
The result for A15G A20U A57U C60U reads ≤ 0.5.
For U28C C46A, the yeast fitness stood at 0.992.
In the case of A45C G58A C62U A69C it was 0.59.
For the variant U16G C29U C55G, the yeast fitness was ≤ 0.5.
In the case of C24A G44C C49A C60U A69C it was 0.599; in that of G39A A42G C66U, ≤ 0.5.
C11U A21G A70C: the yeast fitness turned out to be 0.818.
Regarding C4U G56A A70C, the yeast fitness was found to be 0.754.
Turning to G10C U13C A15C C24U U54C C60A C62A, the yeast fitness was ≤ 0.5.
For C33U C49G G52C, the yeast fitness came to 0.501.
In the case of G23U A69C it was 0.695; in that of C34U A37U G58C C62A, 0.736; in that of U3C A15C G38A U54A A57U, ≤ 0.5.
On to C33U G52A, for which the yeast fitness came out at 0.58.
For the variant G17C C22U C49G, the yeast fitness was ≤ 0.5.
With A20U C34G G38C, the yeast fitness is ≤ 0.5.
Turning to U8G A37C G68A, the yeast fitness is ≤ 0.5.
As to C30U A43U G51C, the yeast fitness was ≤ 0.5.
Consider U7C A36G A57U, for which the yeast fitness is 0.566.
In the case of A15U C22A G23A C24A it was ≤ 0.5; in that of A42C C46G A65U, ≤ 0.5.
In the case of G18A C49A A65U it was 0.558; in that of G25C C34G, 0.551.
The result for U3G A70C reads 0.897; that for G10A U32C A57G, ≤ 0.5.
As for C29U C31U G41C A65G, the yeast fitness was found to be 0.609.
In the case of A20G A37G G38A C55U U59G it was 0.563; in that of G23C G41C C66U, ≤ 0.5.
Consider C11G U16C C24U U28C, for which the yeast fitness was ≤ 0.5.
The result for G67A A69U reads 0.733; that for C5U U16A C34A A70G, ≤ 0.5.
C5A U13G C24G C31A C62G U64A: the yeast fitness was ≤ 0.5.
The result for U2G C31G G39C C60A reads ≤ 0.5; that for C11G C34U U35A C55U, 0.59; that for C24A A45G G50A, ≤ 0.5.
In the case of C11U C61A it was 0.869; in that of A36U A40U C60A, 0.713.
On to C5U U26A G48C A57G, for which the yeast fitness was ≤ 0.5.
Turning to U19G G44A C46G, the yeast fitness amounted to 0.946.
The result for G23C U26C C46G C55U reads ≤ 0.5; that for U47A A65C C66G, ≤ 0.5.
In the case of C46G C66G it was 0.986.
In the case of A42C U64G it was 0.596; in that of U16C C29U C62U, 0.508; in that of C24G U35G C66U, ≤ 0.5.
Turning to U3G A65U, the yeast fitness was 0.855.
In the case of A45C A57U it was 0.682.
In the case of A15U C27U C34U G41C U47G it was 0.555; in that of C4G U8C G25A A42U A69C, ≤ 0.5; in that of C22G C34U C46A C62U, 0.611.
Regarding G9A G17C A45U A65C, the yeast fitness was determined as 0.583.
As to U8A A15C G18C C49U, the yeast fitness came to 0.603.
In the case of C29A G67A it was 0.605; in that of C27U C30A A42U A57U G63A A65C, 0.597; in that of C31A A43G A70U, 0.708.
The result for U3A U32A reads 0.74; that for C27G A43G C60A, ≤ 0.5.
In the case of U2C C4U C33A G41C C60U A65U A69U, the yeast fitness was ≤ 0.5.
Take U13G A65U: the yeast fitness stood at 0.896.
On to A14C C22G A37C, for which the yeast fitness was ≤ 0.5.
For the variant A20G C24U C46U, the yeast fitness worked out at 0.733.
Take U2A C29A A42G C49U U54A C60G G68A: the yeast fitness is ≤ 0.5.
For C4A G18A C27A A37C G56A, the yeast fitness was 0.579.
In the case of C4A G18A C27U U28G C33G A36G it was ≤ 0.5; in that of A43U G48C C60A U64A, ≤ 0.5.
The result for G12A C30U C46G reads ≤ 0.5.
The result for C4G U8C C24G U47C reads ≤ 0.5; that for U3G G50C, 0.699; that for U13A G18A, 0.705.
On to U2C G23C C55G, for which the yeast fitness came to 0.553.
In the case of G17A C55G it was ≤ 0.5; in that of C5A G17A A36G A70G, ≤ 0.5.
Consider U8G C34G, for which the yeast fitness is ≤ 0.5.
The result for C5A C11G G41C G48C reads ≤ 0.5.
U7A A45C: the yeast fitness was found to be 0.737.
In the case of C27U C30U C34G A37C C61A it was ≤ 0.5; in that of A20U G25A C27G G67A, 0.542; in that of C4U U13A C46U U53A, 0.633.
Consider A15C A69G, for which the yeast fitness came out at 0.877.
In the case of G6A C22G G25A U47A A70C it was ≤ 0.5; in that of U2G C46U, 1.01; in that of U16C U28C C55U A57C G58A, ≤ 0.5.
U3A C55G A65C: the yeast fitness is ≤ 0.5.
In the case of C5U A42G G51C G56A it was 0.698.
The result for G18A G50A reads 0.853; that for U2A U32C A57G, 0.652; that for U16A U54G, 0.536.
In the case of A14G C31U A42G C62U A69C it was ≤ 0.5; in that of C31G A37C A70C, ≤ 0.5; in that of U2C C24G A42U G67A, ≤ 0.5.
Regarding A40U G52C, the yeast fitness is 0.608.
In the case of U19C A45C C61A it was ≤ 0.5.
On to A14G A20C A40C A45G C46A, for which the yeast fitness was ≤ 0.5.
A37G U47C: the yeast fitness was 0.744.
In the case of C46U C49G G51C C66G it was ≤ 0.5; in that of U13A U16A A43C, 0.564.
As to C5U C11A C24G C27G A36U G38C C60G C66A, the yeast fitness is 0.522.
The result for G23A G58C reads 0.885.
The result for C4U A20G U32G A43C A45U reads ≤ 0.5; that for U3A U19A C46A G56A, 0.564.
On to A40U G56A G58C, for which the yeast fitness was determined as 0.786.
Consider A37U G48C A70U, for which the yeast fitness was 0.547.
As to A43C U54C, the yeast fitness was 0.876.
Turning to G12A A65G, the yeast fitness was determined as 0.98.
In the case of U26A U53A A65G it was ≤ 0.5; in that of C29A U35A, 0.672.
C5A G58U: the yeast fitness came to 0.946.
For the variant C29G A37U U59C C66G, the yeast fitness worked out at 0.687.
In the case of A20C C34G it was 0.527.
The result for C11U C49U A70C reads 0.672.
In the case of G9C G12A C22U C24U G58A it was ≤ 0.5; in that of U7A C22U C66G G68C, ≤ 0.5; in that of U28A C31U C66A, ≤ 0.5.
Consider G10C C30G C60A, for which the yeast fitness is ≤ 0.5.
The result for A36U G39A reads 0.657.
The result for C46G A65C reads 0.97; that for C29U C33A C34U G51C U64A C66U A69C, ≤ 0.5; that for C27U C34U C49G G56C, ≤ 0.5.
Turning to C33U G56A G58C, the yeast fitness was found to be 0.589.
The result for A43U G51A C55U reads ≤ 0.5.
As for U8G U35C A57C, the yeast fitness is ≤ 0.5.
For the variant G10C C49U C66G, the yeast fitness was ≤ 0.5.
In the case of U16C A36U G63A it was 0.772; in that of C11U U32A C34U, ≤ 0.5.
The result for G48A U54A reads 0.692; that for U13C A40U C62A, 0.557; that for A20C C34U G52A, 0.574.
Take C11U G39A A40U: the yeast fitness turned out to be 0.673.
The result for C5G A15C reads 0.626; that for A45G C60G, 0.821; that for C34G A42C G51C, 0.525.
In the case of G41C G52C it was 0.527; in that of G10A U16A U28C A42C C66U, ≤ 0.5; in that of C60A A65U A70U, 0.53.
For the variant A21U G52C, the yeast fitness was ≤ 0.5.
The result for U2C U3C C34U G63A reads ≤ 0.5; that for C4A C24U A36U G39C C46G C55A C66G, ≤ 0.5.
The result for G9A G12A C49U reads 0.692.
